Measurements taken from ChEMBL document CHEMBL3272032, “Antifolate studies. Activities of 40 potential antimalarial compounds against sensitive and chlorguanide triazine resistant strains of folate-requiring bacteria and Escherichia coli” (J Med Chem, 1977).
Activity calls are given as the source filed them. No cut-off for these calls is given here.

Key:
Lacticaseibacillus casei [1] = assay: Fold increase in resistance, ratio of IC50 for chlorguanide triazine-resistant Lactobacillus casei ATCC 7469 to IC50 for sensitive Lactobacillus casei ATCC 7469; type: functional
How it was run: (§1)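 Resistant substrains were made by serial transfer in rising concentrations of cycloguanil, and the most resistant isolate of each organism was used. Both strains were assayed turbidimetrically under identical conditions. FIR = IC50 of the resistant strain divided by IC50 of the sensitive parent.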

Plasmodium berghei [2] = assay: Antimalarial activity against Plasmodium berghei infected in sc dosed mouse assessed as dose required to survivors for period of 60 days; type: functional
How it was run: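 Mice infected with a blood-induced P. berghei inoculum were given one subcutaneous dose in peanut oil. Survivors at 60 days counted as cured. The minimum curative dose is the lowest dose that cured any mouse.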

Enterococcus faecium [3] = assay: Antibacterial activity against sensitive Streptococcus faecium ATCC 8043 assessed as reduction in growth in presence of 0.002 ug/ml folic acid; type: functional, organism-based
How it was run: (§2)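 Folate-requiring strains in the medium of the earlier assay method. Folic acid was 0.002 μg/ml for S. faecium and 0.001 μg/ml for L. casei. Turbidity read on a Klett-Summerson colorimeter. IC50 is the micromolar concentration reducing growth to 50% of control. Top concentration was 1000 μg/ml, or 100 μg/ml if supply was limited.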

Enterococcus faecium [4] = assay: Fold increase in resistance, ratio of IC50 for chlorguanide triazine-resistant Streptococcus faecium ATCC 8043 to IC50 for sensitive Streptococcus faecium ATCC 8043; type: functional
How it was run: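 Resistant S. faecium substrain raised by serial transfer in increasing chlorguanide triazine. IC50 (µM, 50% growth inhibition by turbidity) was found for resistant and parent strains in folic acid (0.002 µg/ml) medium. Fold increase taken as IC50 resistant / IC50 sensitive.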

Lacticaseibacillus casei [5] = assay: Antibacterial activity against sensitive Lactobacillus casei ATCC 7469 assessed as reduction in growth in presence of 0.001 ug/ml folic acid; type: functional, organism-based; how it was run: as §2
Lacticaseibacillus casei [6] = assay: Antibacterial activity against chlorguanide triazine-resistant Lactobacillus casei ATCC 7469 assessed as reduction in growth; type: functional, organism-based
How it was run: (§3)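 Folate-requiring strains grown in medium with folic acid, 0.002 µg/ml for S. faecium and 0.001 µg/ml for L. casei; P. cerevisiae given folinic acid, 0.001 µg/ml. Resistant substrains came from serial transfer in rising chlorguanide triazine, and the most resistant were used. Compounds tested up to 1000 µg/ml, or 100 µg/ml when supply was limited. Growth read as Klett turbidity; IC50 is the µM concentration giving 50% growth inhibition.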

[7] = Antibacterial activity against sensitive Pediococcus cerevisiae ATCC 808 assessed as reduction; type: functional
How it was run: (§4)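 P. cerevisiae grown with folinic acid at 0.001 μg/ml in the earlier-described medium. Turbidity read on a Klett-Summerson colorimeter. IC50 is the micromolar concentration reducing growth to 50% of control. Top concentration was 1000 μg/ml, or 100 μg/ml when supply was limited.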

Escherichia coli [8] = assay: Antibacterial activity against sensitive Escherichia coli ATCC 10536 assessed as reduction in growth; type: functional, organism-based
How it was run: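 Growth inhibition in Sahyun et al. medium plus 0.6% acid-hydrolyzed casein. Growth read as turbidity on a Klett-Summerson photoelectric colorimeter. IC50 is the micromolar concentration giving 50% growth inhibition. Top concentration was 1000 μg/ml, or 100 μg/ml when compound was limited.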

Lacticaseibacillus casei [9] = assay: Antibacterial activity against chlorguanide triazine-resistant Lactobacillus casei ATCC 7469 assessed as reduction in growth in presence of 0.001 ug/ml folic acid; type: functional, organism-based; how it was run: as §3
Plasmodium berghei [10] = assay: Antimalarial activity against Plasmodium berghei infected in sc dosed mouse assessed as active dose required to increase of 100% in mean survival time; type: functional; conditions: read-out: MED
How it was run: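 Mice received a standard blood-induced P. berghei inoculum and were then treated with one subcutaneous dose of compound suspended in peanut oil. The minimum active dose is the lowest dose that raised mean survival time by 100%.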

Pediococcus [11] = assay: Fold increase in resistance, ratio of IC50 for chlorguanide triazine-resistant Pediococcus cerevisiae ATCC 808 to IC50 for sensitive Pediococcus cerevisiae ATCC 808; type: functional; how it was run: as §1
Escherichia coli [12] = assay: Antibacterial activity against sensitive Escherichia coli ATCC 10536 assessed as reduction in growth in presence of p-aminobenzoic acid; type: functional, organism-based
How it was run: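 Reversal test. Drug inhibition was challenged with PABA in Sahyun et al. medium plus 0.6% acid-hydrolyzed casein. Growth read as turbidity on a Klett-Summerson colorimeter. Scored as reversal or nonreversal of the drug inhibition.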

Pediococcus [13] = assay: Antibacterial activity against sensitive Pediococcus cerevisiae ATCC 808 assessed as reduction in growth in presence of 0.001 ug/ml folinic acid; type: functional; how it was run: as §4
Lacticaseibacillus casei [14] = assay: Antibacterial activity against sensitive Lactobacillus casei ATCC 7469 assessed as reduction; type: functional, organism-based; how it was run: as §3
Enterococcus faecium [15] = assay: Antibacterial activity against sensitive Streptococcus faecium ATCC 8043 assessed as reduction in growth; type: functional, organism-based; how it was run: as §3
[16] = Antibacterial activity against chlorguanide triazine-resistant Pediococcus cerevisiae ATCC 808 assessed as reduction in growth; type: functional; how it was run: as §3
Enterococcus faecium [17] = assay: Antibacterial activity against chlorguanide triazine-resistant Streptococcus faecium ATCC 8043 assessed as reduction in growth; type: functional, organism-based; how it was run: as §3
Enterococcus faecium [18] = assay: Antibacterial activity against chlorguanide triazine-resistant Streptococcus faecium ATCC 8043 assessed as reduction in growth in presence of 0.002 ug/ml folic acid; type: functional, organism-based; how it was run: as §3

Structure (SMILES)	Ratio IC50 (Lacticaseibacillus casei [1])	MCD (Plasmodium berghei [2])	inhibition (Enterococcus faecium [3])	Ratio IC50 (Enterococcus faecium [4])	inhibition (Lacticaseibacillus casei [5])	IC50 (Lacticaseibacillus casei [6])	IC50 [7]	IC50 (Escherichia coli [8])	inhibition (Lacticaseibacillus casei [9])	minimal effective dose (Plasmodium berghei [10])	Ratio IC50 (Pediococcus [11])	inhibition (Escherichia coli [12])	inhibition (Pediococcus [13])	IC50 (Lacticaseibacillus casei [14])	IC50 (Enterococcus faecium [15])	IC50 [16]	IC50 (Enterococcus faecium [17])	inhibition (Enterococcus faecium [18])
CCc1ccc(N2C(N)=NC(N)=NC2(C)C)cc1	11	>640 mg/kg	inactive	>9700	inactive	291 µM	42.6 µM	1900 µM	inactive	320 mg/kg	>8	Active	inactive	27.3 µM	0.036 µM	> 355 µM	> 350 µM	
COc1nccnc1NS(=O)(=O)c1ccc(N)cc1 [SULFALENE]	1	160 mg/kg				8200 µM	> 3600 µM	13.5 µM		40 mg/kg		inactive		8200 µM	> 3600 µM		> 3600 µM	
Nc1ccc(S(=O)(=O)Nc2nccs2)cc1 [SULFATHIAZOLE]		160 mg/kg				> 3900 µM	> 3900 µM	7.8 µM		40 mg/kg		inactive		> 3900 µM	> 3900 µM		> 3900 µM	
CC1(C)N=C(N)N=C(N)N1OCc1ccc(Cl)c(Cl)c1 [CLOCIGUANIL]	54	20 mg/kg	inactive	3800	inactive	3.1 µM	0.14 µM	7 µM		2.5 mg/kg	59	Active	inactive	0.057 µM	0.0009 µM	8.2 µM	3.4 µM	
Nc1ccc(S(=O)(=O)Nc2ncccn2)cc1 [SULFADIAZINE]		640 mg/kg				> 4000 µM	> 4000 µM	12 µM		160 mg/kg		inactive		> 4000 µM	> 4000 µM		> 4000 µM	
Nc1nc(=O)c2c([nH]1)NCC(CCNc1ccc(C(=O)[O-])cc1)N2.[Na+] (centres undefined)	0.03	>640 mg/kg	inactive	800	inactive	0.2 µM	> 2900 µM		inactive	> 640 mg/kg				6 µM	0.009 µM		7.2 µM	inactive
Cc1ccccc1-c1nc2c(N)nc(N)nc2nc1N	0.03	320 mg/kg	inactive	113	inactive	1.9 µM	8.5 µM	209 µM		40 mg/kg	5	Active	inactive	68 µM	1.1 µM	44 µM	124 µM	
O=C(NO)c1ccc(C(=O)NO)cc1	1	640 mg/kg	Active	3	Active	3000 µM	> 5000 µM	> 5000 µM	Active	320 mg/kg				2600 µM	1700 µM		> 5000 µM	Active
